Activity calls are given as the source filed them. The calls are words filed in the database; no cut-off is given here.
Key:
[1] = molecular target: Tumor necrosis factor receptor superfamily member 10B (Homo sapiens) (UniProt O14763); assay: Induction of DR5 receptor promotor activity in human DLD1 cells co-transfected with Sac1 at 43.9 uM after 24 hrs by luciferase assay; assay type: cell-based; settings: DLD-1
[2] = molecular target: Tumor necrosis factor receptor superfamily member 10B (Homo sapiens) (UniProt O14763); assay: Induction of DR5 receptor promotor activity in human DLD1 cells co-transfected with Sac1 at 39 uM after 24 hrs by luciferase assay; assay type: cell-based; settings: DLD-1
[3] = molecular target: Tumor necrosis factor receptor superfamily member 10B (Homo sapiens) (UniProt O14763); assay: Induction of DR5 receptor promotor activity in human DLD1 cells co-transfected with Sac1 cells at 18.5 uM after 24 hrs by luciferase assay; assay type: cell-based
[4] = system: DLD-1; assay: Cytotoxicity against human DLD1 cells co-transfected with Sac1 after 24 hrs; assay type: functional, cell-based; settings: DLD-1, 24 h
[5] = system: DLD-1; assay: Induction of DR5 protein expression in human DLD1 cells co-transfected with Sac1 cells after 24 hrs by Western blot analysis; assay type: functional, cell-based
How it was run: (§1)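 Lysates of DLD1/TR cells treated 24 h (procaspase-8 after combined TRAIL exposure). Equal protein resolved by SDS-PAGE: 15% for Bcl-xL, 12.5% for DR5, 10% for caspase-8. Transferred to PVDF and probed 1 h at room temperature with primary antibody, then HRP secondary 1 h. Chemiluminescent detection with β-actin as loading control.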

[6] = system: DLD-1; assay: Induction of DR5 gene expression in human DLD1 cells co-transfected with Sac1 cells at 9.3 uM after 24 hrs by RT-PCR analysis; assay type: functional
[7] = system: DLD-1; assay: Induction of DR4 gene expression in human DLD1 cells co-transfected with Sac1 cells after 24 hrs by RT-PCR analysis; assay type: functional, cell-based
[8] = system: DLD-1; assay: Decrease in Bcl-xL mRNA expression in human DLD1 cells co-transfected with Sac1 cells at 9.3 uM after 24 hrs by RT-PCR analysis; assay type: functional, cell-based
[9] = system: DLD-1; assay: Decrease in Bcl-xL mRNA expression in human DLD1 cells co-transfected with Sac1 cells at 18.5 uM after 24 hrs by RT-PCR analysis; assay type: functional, cell-based
[10] = system: DLD-1; assay: Decrease in Bcl-xL protein expression in human DLD1 cells co-transfected with Sac1 cells after 24 hrs by Western blot analysis; assay type: functional, cell-based; how it was run: as §1
[11] = system: DLD-1; assay: Induction of apoptosis in TRAIL-resistant human DLD1 cells assessed as accumulation in sub-G1 phase after 24 hrs using annexin-V-FITC/propidium iodide staining by flow cytometry; assay type: functional
[12] = system: DLD-1; assay: Induction of apoptosis in TRAIL-resistant human DLD1 cells assessed as accumulation in sub-G1 phase at 9.3 uM after 24 hrs using annexin-V-FITC/propidium iodide staining by flow cytometry in presence of TRAIL; assay type: functional
[13] = system: DLD-1; assay: Induction of apoptosis in TRAIL-resistant human DLD1 cells assessed as accumulation in sub-G1 phase at 18.5 uM after 24 hrs using annexin-V-FITC/propidium iodide staining by flow cytometry in presence of TRAIL; assay type: functional
[14] = system: DLD-1; assay: Induction of apoptosis in TRAIL-resistant human DLD1 cells assessed as late apoptotic cells at 9.3 uM after 24 hrs using annexin-V-FITC/propidium iodide staining by flow cytometry in presence of TRAIL; assay type: functional
[15] = system: DLD-1; assay: Induction of apoptosis in TRAIL-resistant human DLD1 cells assessed as early apoptotic cells at 9.3 uM after 24 hrs using annexin-V-FITC/propidium iodide staining by flow cytometry in presence of TRAIL; assay type: functional
[16] = system: DLD-1; assay: Induction of apoptosis in TRAIL-resistant human DLD1 cells assessed as late apoptotic cells at 18.5 uM after 24 hrs using annexin-V-FITC/propidium iodide staining by flow cytometry in presence of TRAIL; assay type: functional
[17] = system: DLD-1; assay: Induction of apoptosis in TRAIL-resistant human DLD1 cells assessed as early apoptotic cells at 18.5 uM after 24 hrs using annexin-V-FITC/propidium iodide staining by flow cytometry in presence of TRAIL; assay type: functional
[18] = system: AGS; assay: Induction of apoptosis in TRAIL-resistant human AGS cells assessed as late apoptotic cells at 9.3 uM after 24 hrs using annexin-V-FITC/propidium iodide staining by flow cytometry in presence of TRAIL; assay type: functional
[19] = system: AGS; assay: Induction of apoptosis in TRAIL-resistant human AGS cells assessed as early apoptotic cells at 9.3 uM after 24 hrs using annexin-V-FITC/propidium iodide staining by flow cytometry in presence of TRAIL; assay type: functional
[20] = system: AGS; assay: Induction of apoptosis in TRAIL-resistant human AGS cells assessed as late apoptotic cells at 18.5 uM after 24 hrs using annexin-V-FITC/propidium iodide staining by flow cytometry in presence of TRAIL; assay type: functional
[21] = system: AGS; assay: Induction of apoptosis in TRAIL-resistant human AGS cells assessed as early apoptotic cells at 18.5 uM after 24 hrs using annexin-V-FITC/propidium iodide staining by flow cytometry in presence of TRAIL; assay type: functional
[22] = system: DLD-1; assay: Decrease in procaspase 8 in TRAIL-resistant human DLD1 cells co-transfected with Sac1 cells at 18.5 uM by Western blot analysis in presence of TRAIL; assay type: functional, cell-based; how it was run: as §1
[23] = system: DLD-1; assay: Activation of caspase 3 in TRAIL-resistant human DLD1 cells co-transfected with Sac1 cells by luminescent assay in presence of TRAIL; assay type: functional, cell-based
How it was run: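 Cells exposed 24 h to 4.6, 9.3 or 18.5 uM test agent and/or 100 ng/mL TRAIL, harvested and lysed. Lysate incubated with luminogenic z-DEVD-aminoluciferin substrate (Caspase-Glo 3/7) for 1 h at room temperature; luminescence read on a luminometer.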

[24] = system: DLD-1; assay: Induction of apoptosis in TRAIL-resistant human DLD1 cells assessed as accumulation in sub-G1 phase at 18.5 uM after 24 hrs using annexin-V-FITC/propidium iodide staining by flow cytometry in presence of TRAIL/z-IETD-fmk caspase 8 inhibitor; assay type: functional, cell-based
How it was run: (§2)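 DLD1/TR cells incubated 24 h with 18.5 uM test agent and 100 ng/mL TRAIL, plus either caspase-8 inhibitor z-IETD-fmk at 25 uM or caspase-9 inhibitor z-LEHD-fmk at 20 uM. Ethanol-fixed, PI/RNase stained, sub-G1 fraction read by flow cytometry (at least 20,000 events). Run in triplicate.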

[25] = system: DLD-1; assay: Induction of apoptosis in TRAIL-resistant human DLD1 cells assessed as accumulation in sub-G1 phase at 18.5 uM after 24 hrs using annexin-V-FITC/propidium iodide staining by flow cytometry in presence of TRAIL/caspase 9 inhibitor; assay type: functional, cell-based; how it was run: as §2
[26] = system: DLD-1; assay: Induction of apoptosis in TRAIL-resistant human DLD1 cells assessed as accumulation in sub-G1 phase at 18.5 uM after 24 hrs using annexin-V-FITC/propidium iodide staining by flow cytometry in presence of TRAIL/human recombinant DR5/Fc chimera protein; assay type: functional, cell-based
How it was run: (§3)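 DLD1/TR cells incubated 24 h with 18.5 uM test agent and 100 ng/mL TRAIL, plus 2.5 ug/mL human recombinant DR5/Fc or DR4/Fc chimera. Ethanol-fixed, PI/RNase stained, sub-G1 fraction read by flow cytometry (at least 20,000 events). Run in triplicate.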

[27] = system: DLD-1; assay: Induction of apoptosis in TRAIL-resistant human DLD1 cells assessed as accumulation in sub-G1 phase at 18.5 uM after 24 hrs using annexin-V-FITC/propidium iodide staining by flow cytometry in presence of TRAIL/human recombinant DR4/Fc chimera protein; assay type: functional, cell-based; how it was run: as §3
[28] = system: DLD-1; assay: Increase in CHOP mRNA expression in human DLD1 cells co-transfected with Sac1 cells; assay type: functional, cell-based
[29] = system: DLD-1; assay: Induction of DR5 gene expression in human DLD1 cells co-transfected with Sac1 cells at 18.5 uM after 24 hrs by RT-PCR analysis

Chain of Tumor necrosis factor receptor superfamily member 10B (Homo sapiens) (O14763 whole entry): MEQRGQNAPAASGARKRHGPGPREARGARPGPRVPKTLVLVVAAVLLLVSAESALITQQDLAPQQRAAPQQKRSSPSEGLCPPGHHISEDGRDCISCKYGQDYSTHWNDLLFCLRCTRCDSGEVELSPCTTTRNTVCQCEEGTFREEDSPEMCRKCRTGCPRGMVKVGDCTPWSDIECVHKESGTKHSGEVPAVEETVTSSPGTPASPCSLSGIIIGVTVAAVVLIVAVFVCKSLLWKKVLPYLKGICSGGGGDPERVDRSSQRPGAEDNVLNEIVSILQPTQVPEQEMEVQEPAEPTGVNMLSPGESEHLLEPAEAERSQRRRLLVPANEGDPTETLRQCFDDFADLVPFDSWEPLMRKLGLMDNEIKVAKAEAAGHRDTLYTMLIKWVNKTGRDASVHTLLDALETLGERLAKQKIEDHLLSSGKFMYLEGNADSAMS

In the case of COc1cc(/C=C/c2ccccc2)oc(=O)c1, the fold change (FC) [1] is reported as 2.5.

Compound O=C1C[C@@H](c2ccccc2)Oc2cc(O)cc(O)c21 has a fold change (FC) [2] of 2.5.

With COc1cc(O)cc(O)c1C(=O)/C=C/c1ccccc1 [CARDAMOMIN] the fold change (FC) [3] was 4.1, the IC50 [4] was 41.8 µM and the Activity [5] was “Dose-dependent effect”. For the same compound, the “fold change (FC)” value [6] was 2, the Activity [7] was “Dose-dependent effect” and the Activity [8] was “Active”. The Activity [9] was “Active”, the Activity [10] was “Dose-dependent effect” and the Activity [11] was 15.5%. The Activity [12] was 41.9%, the Activity [13] was 55.8% and the Activity [14] was 14.3%. The Activity [15] was 14.1%, the Activity [16] was 20.5% and the Activity [17] was 26.7%. The Activity [18] was 3%, the Activity [19] was 15% and the Activity [20] was 5%. For the same compound, the Activity [21] was 30.2%, the Activity [22] was “Active” and the Activity [23] was “Dose-dependent effect”. For the same compound, the Activity [24] was “inactive”, the Activity [25] was “inactive” and the Activity [26] was “Active”. For the same compound, the Activity [27] was “inactive”, the Activity [28] was “Dose-dependent effect” and the “fold change (FC)” value [29] was 4.1.
